Data from PMC3983348 (Journal of Medicinal Chemistry, 2014).
Like-named read-outs stand apart in the source and are kept apart here.

What was measured:
recombinant Top1 = target: T1, recombinant Top1 (Homo sapiens, UniProt P11387); test: Top1-mediated DNA cleavage assay; type: biochemical; conditions: compound-induced DNA cleavage, score based on the activity of 1 μM camptothecin
T1 sequence (P11387 1-765): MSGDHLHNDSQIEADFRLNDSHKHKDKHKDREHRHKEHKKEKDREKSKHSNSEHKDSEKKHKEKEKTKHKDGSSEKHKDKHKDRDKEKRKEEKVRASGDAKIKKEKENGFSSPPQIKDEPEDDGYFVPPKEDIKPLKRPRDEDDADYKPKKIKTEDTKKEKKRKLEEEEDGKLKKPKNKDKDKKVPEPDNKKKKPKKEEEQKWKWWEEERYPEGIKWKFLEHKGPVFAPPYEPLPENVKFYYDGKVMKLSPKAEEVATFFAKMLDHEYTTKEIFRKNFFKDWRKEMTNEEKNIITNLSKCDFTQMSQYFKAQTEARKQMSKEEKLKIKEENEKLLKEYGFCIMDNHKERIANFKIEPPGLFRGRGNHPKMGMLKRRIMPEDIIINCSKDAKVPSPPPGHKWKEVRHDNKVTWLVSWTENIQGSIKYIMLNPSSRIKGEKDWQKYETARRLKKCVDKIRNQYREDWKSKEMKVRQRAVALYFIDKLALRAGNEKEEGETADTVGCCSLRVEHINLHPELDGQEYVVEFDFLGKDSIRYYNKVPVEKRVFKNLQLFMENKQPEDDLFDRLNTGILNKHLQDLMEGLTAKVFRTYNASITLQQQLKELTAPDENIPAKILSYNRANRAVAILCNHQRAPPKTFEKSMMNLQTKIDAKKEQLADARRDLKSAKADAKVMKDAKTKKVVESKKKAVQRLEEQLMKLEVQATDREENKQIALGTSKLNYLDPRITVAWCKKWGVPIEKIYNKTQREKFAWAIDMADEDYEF

recombinant TDP1 = recombinant TDP1 (Homo sapiens, UniProt Q9NUW8); test: Gel-based assay measuring the inhibition of recombinant TDP1; type: biochemical
Procedure, shortened: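 Gel assay: a 5′-[32P]-labeled single-stranded DNA oligonucleotide with a 3′-phosphotyrosine (N14Y) was incubated with 5 pM recombinant TDP1 and test compound for 15 min at room temperature. Samples were run on 16% denaturing PAGE and quantified by phosphorimager densitometry.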

[1] = test system: panel of 60 different human cancer cell lines; test: NCI-60 five-dose assay, mean graph midpoint; type: cell-based; conditions: mean graph midpoint of growth inhibition, five-dose assay 10^–8 to 10^–4 M
renal, SN12C = test: NCI-60 five-dose assay, SN12C; type: cell-based; conditions: Homo sapiens, read-out: cytotoxicity GI50, renal, SN12C
Procedure, shortened: (§1)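 Run in the National Cancer Institute's NCI-60 human cancer cell panel. Test compounds were first screened in a one-dose assay at 10–5 M, reading growth percent relative to vehicle-treated control.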

melanoma, UACC-62 = test: NCI-60 five-dose assay, UACC-62; type: cell-based; conditions: Homo sapiens, UACC-62, read-out: cytotoxicity GI50, melanoma, UACC-62
Procedure, shortened: as §1

[2] = read-out: TDP1 inhibition, score according to IC50

Chain of recombinant TDP1 (Q9NUW8 whole entry): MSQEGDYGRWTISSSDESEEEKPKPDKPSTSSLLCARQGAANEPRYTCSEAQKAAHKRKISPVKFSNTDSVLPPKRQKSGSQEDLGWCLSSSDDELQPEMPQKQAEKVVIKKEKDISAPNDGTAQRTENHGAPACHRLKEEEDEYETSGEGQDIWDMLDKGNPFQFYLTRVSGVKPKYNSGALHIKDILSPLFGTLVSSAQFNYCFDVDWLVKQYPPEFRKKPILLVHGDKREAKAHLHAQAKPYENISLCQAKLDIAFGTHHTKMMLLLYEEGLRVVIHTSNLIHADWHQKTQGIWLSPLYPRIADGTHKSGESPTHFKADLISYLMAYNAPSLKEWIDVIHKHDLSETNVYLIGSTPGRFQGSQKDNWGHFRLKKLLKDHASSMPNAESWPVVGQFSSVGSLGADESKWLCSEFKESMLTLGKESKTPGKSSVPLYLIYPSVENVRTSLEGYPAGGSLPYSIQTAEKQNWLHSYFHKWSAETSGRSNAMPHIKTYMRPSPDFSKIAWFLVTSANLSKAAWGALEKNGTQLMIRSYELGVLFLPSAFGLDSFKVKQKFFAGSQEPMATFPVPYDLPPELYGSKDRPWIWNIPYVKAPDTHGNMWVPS

Row | SMILES | Top1 cleavage (recombinant Top1) | IC50 (recombinant TDP1; [2]) | MGM [1] | further results
1 | COc1cc2c3c(n(C[C@H](O)[C@@H](O)[C@H](O)[C@H](O)CO)c(=O)c2cc1OC)-c1cc2c(cc1C3=O)OCO2 [Compound 60, (2′S,3′R,4′R,5′R)-5,6-Dihydro-6-(2′,3′,4′,5′,6′-pentahydroxyhexyl)-2,3-dimethoxy-8,9-methylenedioxy-5,11-dioxo-11H-indeno[1,2-c]isoquinolone] | +++ (+++, between 75% and 95% activity) |  |  | 
2 | O=C1c2ccccc2-c2c1c1ccc([N+](=O)[O-])cc1c(=O)n2C[C@H](O)[C@@H](O)[C@H](O)CO [Compound 68, (2′S,3′R,4′R)-5,6-Dihydro-6-(2′,3′,4′,5′-tetrahydroxypentyl)-3-nitro-5,11-dioxo-11H-indeno[1,2-c]isoquinoline] | ++++(+) | 37 to 111 µM | 0.372 ± 0.024 µM | 
3 | O=C1c2ccccc2-c2c1c1ccc([N+](=O)[O-])cc1c(=O)n2C[C@@H](O)[C@@H](O)[C@H](O)CO [Compound 67, (2′R,3′R,4′R)-5,6-Dihydro-6-(2′,3′,4′,5′-tetrahydroxypentyl)-3-nitro-5,11-dioxo-11H-indeno[1,2-c]isoquinoline] | ++++ | 12 to 37 µM | 1.66 µM | 
4 | O=C1c2ccccc2-c2c1c1ccc([N+](=O)[O-])cc1c(=O)n2C[C@@H]1O[C@H](CO)[C@@H](O)[C@H](O)[C@H]1O [Compound 71] | ++ (++, between 50% and 75% activity) | 12 to 37 µM |  | IC50 (recombinant TDP1): ≥ 12 µM
5 | COc1cc2c3c(n(C[C@@H](O)[C@@H](O)[C@H](O)CO)c(=O)c2cc1OC)-c1cc2c(cc1C3=O)OCO2 [Compound 57, (2′R,3′R,4′R)-5,6-Dihydro-6-(2′,3′,4′,5′-tetrahydroxypentyl)-2,3-dimethoxy-8,9-methylenedioxy-5,11-dioxo-11H-indeno[1,2-c]isoquinoline] | ++++ |  | 2.94 ± 0.52 µM | 
6 | O=C1c2ccccc2-c2c1c1ccc([N+](=O)[O-])cc1c(=O)n2C[C@@H](O)[C@H](O)[C@H](O)CO [Compound 65, (2′R,3′S,4′R)-5,6-Dihydro-6-(2′,3′,4′,5′-tetrahydroxypentyl)-3-nitro-5,11-dioxo-11H-indeno[1,2-c]isoquinoline] | ++++ | 37 to 111 µM | 1.58 µM | GI50 (renal, SN12C): 2.69 µM
7 | O=C1c2ccccc2-c2c1c1ccc([N+](=O)[O-])cc1c(=O)n2C[C@@H](O)[C@@H](O)[C@H](O)[C@H](O)CO [Compound 70, (2′R,3′R,4′R,5′R)-5,6-Dihydro-6-(2′,3′,4′,5′,6′-pentahydroxyhexyl)-3-nitro-5,11-dioxo-11H-indeno[1,2-c]isoquinoline] | ++++ | 37 to 111 µM | 16.6 µM | 
8 | O=C1c2ccccc2-c2c1c1ccc([N+](=O)[O-])cc1c(=O)n2C[C@H](O)[C@H](O)[C@H](O)CO [Compound 66, (2′S,3′S,4′R)-5,6-Dihydro-6-(2′,3′,4′,5′-tetrahydroxypentyl)-3-nitro-5,11-dioxo-11H-indeno[1,2-c]isoquinoline] | ++++(+) |  | 0.508 ± 0.041 µM | 
9 | O=C1c2ccccc2-c2c1c1ccc([N+](=O)[O-])cc1c(=O)n2CC(O)CO (stereo not drawn) [Compound 63, (2′RS)-5,6-Dihydro-6-(2′,3′-dihydroxypropyl)-3-nitro-5,11-dioxo-11H-indeno[1,2-c]isoquinoline] | +++ (+++, between 75% and 95% activity) |  | 0.389 ± 0.013 µM | 
10 | O=C1c2ccccc2-c2c1c1ccc([N+](=O)[O-])cc1c(=O)n2C[C@@H](O)CO [Compound 64, (2′R)-5,6-Dihydro-6-(2′,3′-dihydroxypropyl)-3-nitro-5,11-dioxo-11H-indeno[1,2-c]isoquinoline] | +++ (+++, between 75% and 95% activity) |  | 0.332 ± 0.022 µM | 
11 | COc1cc2c3c(n(C[C@H](O)CO)c(=O)c2cc1OC)-c1cc2c(cc1C3=O)OCO2 [Compound 53, (2′S)-5,6-Dihydro-6-(2′,3′-dihydroxypropyl)-2,3-dimethoxy-8,9-methylenedioxy-5,11-dioxo-11H-indeno[1,2-c]isoquinoline] | ++++ |  | 0.049 ± 0.003 µM | 
12 | COc1cc2c3c(n(CC(O)CO)c(=O)c2cc1OC)-c1cc2c(cc1C3=O)OCO2 (stereo not drawn) [Compound 52, (2′RS)-5,6-Dihydro-6-(2′,3′-dihydroxypropyl)-2,3-dimethoxy-8,9-methylenedioxy-5,11-dioxo-11H-indeno[1,2-c]isoquinoline] | ++++ |  | 0.065 ± 0.011 µM | 
13 | COc1cc2c3c(n(C[C@@H]4O[C@H](CO)[C@@H](O)[C@H](O)[C@H]4O)c(=O)c2cc1OC)-c1cc2c(cc1C3=O)OCO2 [Compound 62] | ++ (++, between 50% and 75% activity) | 37 to 111 µM |  | IC50 (recombinant TDP1; read-out: TDP1 IC50): ≥ 12 µM
14 | COc1cc2c3c(n(C[C@@H](O)[C@@H](O)[C@H](O)[C@H](O)CO)c(=O)c2cc1OC)-c1cc2c(cc1C3=O)OCO2 [Compound 61, (2′R,3′R,4′R,5′R)-5,6-Dihydro-6-(2′,3′,4′,5′,6′-pentahydroxyhexyl)-2,3-dimethoxy-8,9-methylenedioxy-5,11-dioxo-11H-indeno[1,2-c]isoquinoline] | ++++ |  |  | 
15 | COc1cc2c3c(n(C[C@@H](O)[C@H](O)[C@H](O)CO)c(=O)c2cc1OC)-c1cc2c(cc1C3=O)OCO2 [Compound 55, (2′R,3′S,4′R)-5,6-Dihydro-6-(2′,3′,4′,5′-tetrahydroxypentyl)-2,3-dimethoxy-8,9-methylenedioxy-5,11-dioxo-11H-indeno[1,2-c]isoquinoline] | +++ (+++, between 75% and 95% activity) |  | 5.62 ± 0.18 µM | 
16 | COc1cc2c3c(n(C[C@H](O)[C@@H](O)[C@@H](O)[C@H](O)CO)c(=O)c2cc1OC)-c1cc2c(cc1C3=O)OCO2 [Compound 59, (2′S,3′R,4′S,5′R)-5,6-Dihydro-6-(2′,3′,4′,5′,6′-pentahydroxyhexyl)-2,3-dimethoxy-8,9-methylenedioxy-5,11-dioxo-11H-indeno[1,2-c]isoquinoline] | ++ (++, between 50% and 75% activity) | 37 to 111 µM |  | 
17 | COc1cc2c3c(n(C[C@@H](O)CO)c(=O)c2cc1OC)-c1cc2c(cc1C3=O)OCO2 [Compound 54, (2′R)-5,6-Dihydro-6-(2′,3′-dihydroxypropyl)-2,3-dimethoxy-8,9-methylenedioxy-5,11-dioxo-11H-indeno[1,2-c]isoquinoline] | ++++ |  | 0.166 ± 0.005 µM | GI50 (melanoma, UACC-62): 0.025 µM
18 | COc1cc2c3c(n(C[C@H](O)[C@H](O)[C@H](O)CO)c(=O)c2cc1OC)-c1cc2c(cc1C3=O)OCO2 [Compound 56, (2′S,3′S,4′R)-5,6-Dihydro-6-(2′,3′,4′,5′-tetrahydroxypentyl)-2,3-dimethoxy-8,9-methylenedioxy-5,11-dioxo-11H-indeno[1,2-c]isoquinoline] |  | 37 to 111 µM | 1.43 ± 0.44 µM | 
